The species named for the first data set is Rattus norvegicus. Nature of the data set: Anticonvulsant activity against maximal electroshock seizures(MES) in rats. It counts as functional.
Conditions: not given
The procedure, abridged: (§1)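 Adult male Wistar rats (200-250 g), groups of 10, dosed ip in 80% DMSO/20% distilled water. 60 min later a 50-mA, 60-Hz alternating current was given through ear electrodes for 0.2 s. Protection was absence of tonic hind limb extension. ED50 (±95% confidence limits) by Litchfield and Wilcoxon.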
Background: Protection in the maximal electroshock model is a classic sign of anticonvulsant action.
In turn, `CC12CCC(=O)N1c1ccc([N+](=O)[O-])cc1N2` (centres undefined) returned an ED50 above 600 µmol/kg.

With `O=C1CCC2(c3ccc(Cl)cc3)Nc3ccc(Cl)cc3N12` (centres undefined), the ED50 came out at 501 µmol/kg.

In turn, `CC12CCC(=O)N1c1ccccc1N2` (centres undefined) returned an ED50 of 35.5 µmol/kg.

The compound `O=C1CCC2(c3ccc(F)cc3)Nc3ccccc3N12` (centres undefined) gave an ED50 of 575 µmol/kg.

In turn, `O=C1CCC2(c3ccc(Cl)cc3)Nc3ccccc3N12` (centres undefined) registered an ED50 of 234 µmol/kg.

In turn, `O=C1CCC2(c3ccccc3)Nc3ccc(Cl)cc3N12` (centres undefined) came in with an ED50 of 271 µmol/kg.

Turning to `O=C1CCC2(c3ccc(Cl)cc3)Nc3cc(Cl)ccc3N12` (centres undefined), it took a dose of 281 µmol/kg to reach the 50% effect level (ED50).

Compound `O=C1CCC2(c3ccccc3)Nc3ccccc3N12` (centres undefined) returned a 50% effective dose (ED50) of 200 µmol/kg.

Compound `O=C1CCC2(c3ccccc3)Nc3cc(Cl)ccc3N12` (centres undefined) came in with an ED50 of 126 µmol/kg.

In turn, `O=C1CCC2(c3ccc(F)cc3)Nc3ccc(Cl)cc3N12` (centres undefined) gave an ED50 of 198 µmol/kg.

For `O=C1CCC2(c3ccc(F)cc3)Nc3cc(Cl)ccc3N12` (centres undefined), the ED50 was 105 µmol/kg.

`CC12CCC(=O)N1c1cc(Cl)ccc1N2` (centres undefined) yielded an ED50 of 234 µmol/kg.

Compound `CCCC(CCC)C(=O)O` [VALPROIC ACID] gave an ED50 of 1890 µmol/kg.

The compound `Cc1ccc2c(c1)N1C(=O)CCC1(C)N2` (centres undefined) gave an ED50 of 197 µmol/kg.

For `O=C1NC(=O)C(c2ccccc2)(c2ccccc2)N1` [PHENYTOIN], the 50% effect level (ED50) was put at a dose of 55.5 µmol/kg.

As for `CC12CCC(=O)N1c1cc([N+](=O)[O-])ccc1N2` (centres undefined), the ED50 was above 600 µmol/kg.

For the compound `CC12CCC(=O)N1c1ccc(Cl)cc1N2` (centres undefined), the ED50 was determined as 88.2 µmol/kg.

Regarding `Cc1ccc2c(c1)NC1(C)CCC(=O)N21` (centres undefined), the 50% effect level (ED50) was put at a dose of 141 µmol/kg.

Tested on in another data set: not listed separately
Nature of the data set: Relative lipophilicity. Type of data set: physicochemical. To be noted: reversed-phase TLC, acetone/water 2:1. The procedure, abridged: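 Reversed-phase TLC on silanized silica gel plates dried 1 h at 105 °C, with acetone/water 2:1 v/v as mobile phase. Compounds were applied from chloroform solution (3 mg/mL). Rf is the mean of five runs with different plate positions, and RM = log[(1/Rf) - 1].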
As for `CC12CCC(=O)N1c1ccc([N+](=O)[O-])cc1N2` (centres undefined), the RM is recorded as -0.187.

The compound `O=C1CCC2(c3ccc(Cl)cc3)Nc3ccc(Cl)cc3N12` (centres undefined) yielded an RM of 0.073.

Consider `CC12CCC(=O)N1c1ccccc1N2` (centres undefined), for which the RM is reported as -0.341.

Regarding `O=C1CCC2(c3ccc(F)cc3)Nc3ccccc3N12` (centres undefined), the RM is recorded as -0.084.

Compound `O=C1CCC2(c3ccc(Cl)cc3)Nc3ccccc3N12` (centres undefined) showed an RM of -0.033.

In turn, `O=C1CCC2(c3ccccc3)Nc3ccc(Cl)cc3N12` (centres undefined) had an RM of -0.005.

`O=C1CCC2(c3ccc(Cl)cc3)Nc3cc(Cl)ccc3N12` (centres undefined) returned an RM of 0.068.

As for `O=C1CCC2(c3ccccc3)Nc3ccccc3N12` (centres undefined), the RM is on record as -0.131.

For `O=C1CCC2(c3ccccc3)Nc3cc(Cl)ccc3N12` (centres undefined), the RM is given as -0.007.

Take `O=C1CCC2(c3ccc(F)cc3)Nc3ccc(Cl)cc3N12` (centres undefined): the RM stood at 0.028.

`O=C1CCC2(c3ccc(F)cc3)Nc3cc(Cl)ccc3N12` (centres undefined) came in with an RM of 0.019.

With `CC12CCC(=O)N1c1cc(Cl)ccc1N2` (centres undefined), the RM was -0.162.

`Cc1ccc2c(c1)N1C(=O)CCC1(C)N2` (centres undefined) came in with an RM of -0.279.

In turn, `CC12CCC(=O)N1c1cc([N+](=O)[O-])ccc1N2` (centres undefined) displayed an RM of -0.237.

On to `CC12CCC(=O)N1c1ccc(Cl)cc1N2` (centres undefined), for which the RM is recorded as -0.167.

As for `Cc1ccc2c(c1)NC1(C)CCC(=O)N21` (centres undefined), the RM is on record as -0.284.

For the next data set, the species on record is Rattus norvegicus. Nature of the data set: Compound was tested for its activity against tonic hind limb extension in MES test in rats; Completely antagonized. It counts as functional, Hindlimb.
Conditions: not given
The procedure, abridged: as §1
On to `CC12CCC(=O)N1c1ccccc1N2` (centres undefined), for which the Activity was 200 µM/kg.

The species named for a further data set is Mus musculus. Nature of the data set: Anticonvulsant activity against audiogenic seizures in DBA/2 mice.
Conditions: not given
Type of data set: functional. The method in brief: (§2)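 DBA/2 mice of either sex (6-12 g, 21-25 days old), dosed ip in 80% DMSO/20% distilled water. 45 min later exposed to a mixed-frequency 109-dB sound for up to 60 s. Latency to and incidence of wild running, clonus, tonus and respiratory arrest were scored. ED50 (±95% confidence limits) by Litchfield and Wilcoxon.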
`CC12CCC(=O)N1c1ccc([N+](=O)[O-])cc1N2` (centres undefined): the ED50 is above 600 µmol/kg.

As for `O=C1CCC2(c3ccc(Cl)cc3)Nc3ccc(Cl)cc3N12` (centres undefined), the ED50 turned out to be 347 µmol/kg.

For the compound `CC12CCC(=O)N1c1ccccc1N2` (centres undefined), the ED50 is 26.3 µmol/kg.

In turn, `O=C1CCC2(c3ccc(F)cc3)Nc3ccccc3N12` (centres undefined) had an ED50 of 356 µmol/kg.

The compound `O=C1CCC2(c3ccc(Cl)cc3)Nc3ccccc3N12` (centres undefined) had an ED50 of 166 µmol/kg.

`O=C1CCC2(c3ccccc3)Nc3ccc(Cl)cc3N12` (centres undefined) showed an ED50 of 179 µmol/kg.

Take `O=C1CCC2(c3ccc(Cl)cc3)Nc3cc(Cl)ccc3N12` (centres undefined): the 50% effect level (ED50) was put at a dose of 143 µmol/kg.

`O=C1CCC2(c3ccccc3)Nc3ccccc3N12` (centres undefined) had an ED50 of 161 µmol/kg.

On to `O=C1CCC2(c3ccccc3)Nc3cc(Cl)ccc3N12` (centres undefined), for which it took a dose of 95.9 µmol/kg to reach the 50% effect level (ED50).

The compound `O=C1CCC2(c3ccc(F)cc3)Nc3ccc(Cl)cc3N12` (centres undefined) had an ED50 of 178 µmol/kg.

Regarding `O=C1CCC2(c3ccc(F)cc3)Nc3cc(Cl)ccc3N12` (centres undefined), it took a dose of 87.3 µmol/kg to reach the 50% effect level (ED50).

As for `CC12CCC(=O)N1c1cc(Cl)ccc1N2` (centres undefined), the ED50 was 148 µmol/kg.

The compound `CCCC(CCC)C(=O)O` [VALPROIC ACID] showed an ED50 of 1230 µmol/kg.

Regarding `Cc1ccc2c(c1)N1C(=O)CCC1(C)N2` (centres undefined), it took a dose of 122 µmol/kg to reach the 50% effect level (ED50).

The compound `O=C1NC(=O)C(c2ccccc2)(c2ccccc2)N1` [PHENYTOIN] yielded a median effective dose (ED50) of 19.8 µmol/kg.

Take `CC12CCC(=O)N1c1cc([N+](=O)[O-])ccc1N2` (centres undefined): the ED50 is above 600 µmol/kg.

Compound `CC12CCC(=O)N1c1ccc(Cl)cc1N2` (centres undefined) had an ED50 of 79.4 µmol/kg.

Compound `Cc1ccc2c(c1)NC1(C)CCC(=O)N21` (centres undefined) had an ED50 of 97.7 µmol/kg.

Another data set is filed under the species Mus musculus. Nature of the data set: Compound was tested for its activity against clonic seizures phase in […] mice; Completely protected. Type of data set: functional.
Conditions: not given
The procedure, abridged: as §2
In turn, `CC12CCC(=O)N1c1ccccc1N2` (centres undefined) displayed an Activity of 100 µM/kg.

As usually defined, the ED50 is the dose at which the effect has come halfway, by size or by number of responders. A high value points to weaker potency.

These data come from ChEMBL document CHEMBL1124609, “Synthesis and anticonvulsant properties of 2,3,3a,4-tetrahydro-1H-pyrrolo[1,2-a]benzimidazol-1-ones” (J Med Chem, 1989).
